The list is not random: actives were taken first. Their share in the collection is about 2.5%.
FLuc stim CS – affects firefly luciferase, flagging false hits in luciferase stimulation screens. P08659. ATPlite luciferase biochemical, luminescence, 10 min; 0 = ATP-free wells, 1 = DMSO control. activation factor at 10 µM. 200,000 tested, under 10 active. AID 1027;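 active means luciferase activation factor, scaled between plate controls, of at least 2 with compound at 10 µM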
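Assay system: Luciferase/luciferin detection reagent, cell-free biochemical luciferase assay / Also added: ATP substrate / Schedule: 10 min at ambient temperature / Measured by: luminescence measurement of luciferase light output / Benchmarks: low control with PBS replacing ATP, high control enzyme plus ATP without compound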
Diaphorase act – activates diaphorase or chemically reduces, flagging diaphorase assay artifacts | AID 1229 | activation factor at 20 µM | 190,000 compounds, 0.005% hits | Diaphorase/resazurin coupled assay, resorufin fluorescence, 16 min; stronger effect = higher value; 1 = vehicle wells, 0 = NADH-free wells;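 active means diaphorase activity raised at least twofold by the compound at 20 µM; inactive means activation factor below 2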
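Test system: Clostridium kluyveri diaphorase, purified enzyme. Buffer or medium: 50 mM HEPES pH 7.4 buffer plus MgCl2 and Tween 20. Also added: 0.114 mM NADH and 0.1 mM resazurin, final amounts. Dosing: compound 20 µM once, DMSO 1%. Schedule: 16 min enzyme reaction, ambient temperature. Detection: fluorescence of resorufin, 544 nm excitation, 590 nm emission.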
Diaph inh CS – diaphorase inhibition or chemical oxidation counter-screen | diaphorase resazurin-to-resorufin fluorescence, NADH, 16 min; bacterial (C. kluyveri) enzyme, not human | inhibition, % at 20 µM | 190,000 compounds, 0.69% hits;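 active means primary screen inhibition at 20 µM above a set limit, cut at about 50% in these data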;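 further: plate controls were DMSO with full reaction for no effect and wells lacking NADH for full effect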
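Detection: fluorescence of resorufin formed from resazurin, Ex 544/Em 590 nm; test system: Clostridium kluyveri diaphorase enzyme; amount: 0.14 U/mL diaphorase, enzyme working solution; times: 16-min room-temperature incubation before reading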
PMI act satM6P – PMI (human) activation, high substrate; AID 1216; coupled PMI enzyme assay, resazurin fluorescence, 20 min; stronger effect = higher value; 1 = untreated enzyme, 0 = substrate-free blank; P34949; activation factor at 20 µM; 190,000 compounds, 0.34% hits;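 active means activation factor of 2 or more at 20 µM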
Target sequence (P34949 whole entry, looked up): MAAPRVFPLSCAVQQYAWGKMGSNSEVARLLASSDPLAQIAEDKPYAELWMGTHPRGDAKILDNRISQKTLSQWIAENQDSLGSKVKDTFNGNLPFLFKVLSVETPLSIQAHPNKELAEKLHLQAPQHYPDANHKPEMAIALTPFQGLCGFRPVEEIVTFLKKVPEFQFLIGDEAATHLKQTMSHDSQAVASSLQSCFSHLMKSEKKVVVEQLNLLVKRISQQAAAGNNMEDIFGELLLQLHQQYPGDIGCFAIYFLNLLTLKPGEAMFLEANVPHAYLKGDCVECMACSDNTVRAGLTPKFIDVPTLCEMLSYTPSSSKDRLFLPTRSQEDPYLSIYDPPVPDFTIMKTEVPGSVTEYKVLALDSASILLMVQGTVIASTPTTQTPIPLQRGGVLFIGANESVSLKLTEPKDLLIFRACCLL
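Test system: human PMI in coupled enzyme assay; Input: PMI at 15 ng/mL final; Medium: HEPES buffer, pH 7.4; Schedule: 20 min incubation at room temperature; Technique: resorufin fluorescence at Ex 544/Em 590 nm; Compound: 20 µM single dose; Probe or stimulus: Near-saturating mannose-6-phosphate, 1.0 mM.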
PMI act – phosphomannose isomerase (human) activation. purified human PMI, coupled resazurin fluorescence, 20 min; stronger effect = higher value; 1 = vehicle control, 0 substrate-free wells. activation factor at 20 µM. 190,000 compounds, 0.005% hits. AID 1214;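 active means activation factor of 2 or more at 20 µM, relative to plate controls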
FLuc inh counter – Photinus pyralis luciferase inhibition counter-screen | 200,000 compounds, 1.5% hits | ATPLite firefly luciferase biochemical luminescence, 10 min | P08659 | inhibition, % at 10 µM;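 active means inhibition above about 50% when tested at 10 µM, limit read from the data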
The depositor's hits bear a star.

SMILES | FLuc stim CS | Diaphorase act | Diaph inh CS | PMI act satM6P | PMI act | FLuc inh counter
Cc1ccc(-n2c(=O)[nH]c3c(oc4ccccc43)c2=O)cc1 | 1 | 0.8 | 20 | 1 | 1 | -4
COc1ccccc1CNC(=O)C(=O)NCC(c1ccco1)N1CCOCC1 (configuration not stated) | 1.1 | 1 | -2 | 1.1 | 1.1 | -5
Oc1ccc2ccccc2c1C=NC1CCCCC1 | 0.9 | 0.5 | 52* | 0.3 | 0.2 | 8
COc1ccc(CCN2C(=O)C3C4CC(C5C(C(=O)O)=NOC45)C3C2=O)cc1OC (configuration not stated) | 1 | 1 | 3 | 1.1 | 1 | 1
C/C(=N\NC(=O)c1ccccc1O)c1cccs1 | 0.1 | 1 | 5 | 1 | 1 | 92*
COC(=O)c1ccc(N2NC(=O)/C(=C/c3ccc(-c4ccc(Cl)c(C(=O)O)c4)o3)C2=O)cc1 | 0.8 | 0.3 | 74* | 0.9 | 1 | 16
CCc1ccc2nc(N3C(=O)c4oc5ccccc5c(=O)c4C3c3ccc(OC)c(OC)c3)sc2c1 (configuration not stated) | 1.1 | 0.9 | 8 | 1 | 0.9 | -5
CCn1ccc(C(=O)Oc2ccc(Cl)cc2)n1 | 0.5 | 1 | 1 | 0.9 | 1.1 | 54*
Nc1ccc(-c2nc3ccc(N)cc3[nH]2)cc1 | 0.5 | 0.9 | 11 | 0.6 | 0.8 | 52*
Cc1cc2cc(C(c3nnnn3Cc3ccccc3)N3CCc4ccccc43)c(=O)[nH]c2cc1C (configuration not stated) | 1 | 0.6 | 42 | 0.8 | 0.6 | -2
COc1cccc(N/C=C/C(=O)c2ccc(Cl)cc2)c1 | 0.2 | 0.9 | 12 | 1 | 1 | 83*
C/C(=N/OCc1ccc(Br)cc1)c1ccccn1 | 0.5 | 0.9 | 9 | 1 | 0.9 | 45
CCCCCCN1Cc2ccccc2C1 | 1 | 0.9 | 8 | 0.9 | 0.9 | -3
CC(C)(C)NCC(=O)N/N=C/c1ccc(OCc2ccccc2)cc1 | 1.1 | 1 | -2 | 1 | 1 | -8
NS(=O)(=O)c1cccc(NC(=O)/C=C/c2cccs2)c1 | 0.3 | 0.8 | 16 | 0.9 | 0.9 | 73*
Cc1ccc(CSc2ccc(-c3ccco3)nn2)cc1 | 0.4 | 0.8 | 17 | 1 | 1 | 55*
CCc1ccc2oc(-c3cc(N)ccc3O)nc2c1 | 0.1 | 1.1 | -7 | 1.1 | 1.1 | 88*
CN1CCN(C(=O)C2=C[C@H](c3ccccc3)C[C@H](OCc3ccc(CO)cc3)O2)CC1 | 1.1 | 0.8 | 15 | 0.9 | 1 | -6
COc1cccc(C(=O)O/N=C2\CCS(=O)(=O)c3sccc32)c1 | 0.4 | 0.9 | 5 | 0.9 | 0.9 | 60*
CC(C)NC(=S)N/N=C/c1sc(N2CCCCC2)nc1-c1cccs1 | 0.5 | 0.8 | 16 | 0.6 | 0.8 | 53*
Cc1csc(N/N=C/c2ccccn2)n1 | 0.1 | 1 | 4 | 1.2 | 1.1 | 92*
CCCNC(=O)COC(=O)CCC(=O)c1cccs1 | 1.1 | 0.8 | 16 | 1 | 1 | -6
CN(C)S(=O)(=O)c1cccc(C(=O)OCC(=O)Nc2sccc2C#N)c1 | 1 | 1 | 3 | 1 | 0.9 | 0
CCOc1ccc(/C=C/C(=O)CCC(=O)O)cc1 | 0.9 | 0.9 | 9 | 0.9 | 0.9 | 7
CCCCOc1ccc(-c2nc(-c3cccnc3)no2)cc1 | 0.8 | 1 | 4 | 1 | 1 | 22
SMILES | FLuc stim CS | Diaphorase act | Diaph inh CS | PMI act satM6P | PMI act | FLuc inh counter
COc1ccccc1C(=O)NNC(=O)c1ccccc1[N+](=O)[O-] | 1 | 1 | 0 | 0.9 | 1 | -3
Cc1ccccc1C(=O)Nc1ccc(C(=O)N/N=C/c2ccncc2)cc1 | 1 | 0.8 | 15 | 1 | 1 | 2
CCn1c(=O)c(-[n+]2ccccc2)c(O)c2ccccc21 | 1.1 | 0.5 | 53* | 0.6 | 0.5 | -8
O=C(Nc1ccc(NC(=O)C2CC2)nc1)c1ccccn1 | 0.4 | 0.9 | 8 | 1 | 1 | 62*
O=C1OCCC1Sc1nnc(-c2ccc3c(c2)OCO3)o1 (configuration not stated) | 0.4 | 1 | 0 | 1.1 | 1.2 | 60*
CC(=C/c1ccccc1)/C=N/NC(=O)c1cnccn1 | 0.3 | 0.9 | 8 | 1 | 0.9 | 74*
O=C(N/N=C/c1ccco1)c1cccc(N2Cc3ccccc3C2)c1 | 1 | 0.4 | 60* | 1.6 | 1.5 | 3
N#Cc1c2c(c(=S)n(-c3ccccc3)c1N)CCCC2 | 1.1 | 0.6 | 35 | 0.7 | 1.1 | -5
Cc1cc(-c2nc3ccccc3[nH]2)ccc1N | 0.3 | 1 | 2 | 1 | 1.1 | 72*
O=C(Cc1ccccc1)N/N=C/c1ccc2c(c1)OCO2 | 0.7 | 1 | 4 | 1 | 1 | 28
CCC(C(=O)OCC(=O)Nc1cccc(S(=O)(=O)NC2=NCCCCC2)c1)c1ccccc1 (configuration not stated) | 1 | 0.9 | 6 | 1 | 1 | 3
O=C(N/N=C/C(Cl)=C\c1ccccc1)c1cnccn1 | 0.5 | 0.9 | 15 | 0.9 | 0.9 | 46
COc1ccc(-c2nn(CCC#N)cc2/C=N/O)cc1OC | 1 | 0.9 | 9 | 0.9 | 1 | 0
CCOc1cc(C=O)ccc1OCc1cc(=O)n2cc(C)ccc2n1 | 1.1 | 1 | -1 | 1 | 1.1 | -8
COc1ccc(-n2c(=S)[nH]c3c(oc4ccccc43)c2=O)cc1 | 1 | 0.3 | 68* | 1.1 | 1.1 | 0
N#CC1=C(N)Oc2n[nH]c(-c3cccs3)c2C1c1ccncc1 (configuration not stated) | 1 | 0.9 | 13 | 0.8 | 0.9 | -1
CC(C)(C)c1ccc(-c2cc(C(=O)NNC(=O)Nc3ccccc3)c3ccccc3n2)cc1 | 0.2 | 0.9 | 12 | 0.9 | 0.9 | 77*
Cc1ccc(C(=O)N(Cc2ccccc2)C(C)(C)C)cc1C | 1 | 1 | 0 | 1.1 | 1.1 | 0
COc1ccc2c(c1)cc(C)c1nnc(SCC(=O)N3CCN(C(=O)c4ccco4)CC3)n12 | 1.1 | 0.7 | 28 | 0.9 | 1 | -6
CN(c1cccc(NC(=O)c2ccc(C(C)(C)C)cc2)c1)S(C)(=O)=O | 0.2 | 1 | 0 | 1 | 1 | 80*
COc1ccc(-c2noc(CSc3nc(-c4ccccc4)cc(=O)[nH]3)n2)cc1OC | 1 | 0.3 | 67* | 0.8 | 0.7 | 3
COC(=O)CSc1ccc(-c2nc3ccc(C)cc3[nH]2)cn1 | 0.4 | 1 | 5 | 1.1 | 1 | 61*
